Test results from ChEMBL document CHEMBL4265871, “Novel alkylated azoles as potent antifungals” (Eur J Med Chem, 2017).
Converted amounts (≈) assume the structure as drawn.

How the values were obtained:
Aspergillus terreus = assay: Antifungal activity against Aspergillus terreus ATCC MYA-3633 incubated for 48 hrs by CLSI M38-A2 protocol based method; type: functional; conditions: ATCC MYA-3633, 48 h, read-out: MIC100
[1] = Selectivity index, ratio of EC50 for toxicity in human BEAS2B cells to MIC50 for antifungal activity against ITC and FLC-susceptible Candida albicans ATCC MYA-2876; type: cell-based; conditions: BEAS-2B cells, read-out: Selectivity Index
Procedure, shortened: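 Ratio of the compound's EC50 against BEAS-2B cells to its MIC against the named C. albicans strain. […] For C. albicans strains other than ATCC 10231, trailing growth meant MIC-2 was taken, meaning 50% growth inhibition.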

[2] = Selectivity index, ratio of EC50 for toxicity in human BEAS2B cells to MIC50 for antifungal activity against Candida glabrata ATCC 2001; type: cell-based; conditions: BEAS-2B cells, read-out: Selectivity Index
Procedure, shortened: (§1)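 Selectivity index is the EC50 against the mammalian line (A549 or BEAS-2B) divided by the MIC against the given fungal strain.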

[3] = Selectivity index, ratio of EC50 for toxicity in human BEAS2B cells to MIC50 for antifungal activity against ITC and FLC-resistant Candida albicans ATCC MYA-1003; type: cell-based; conditions: BEAS-2B cells, read-out: Selectivity Index; procedure, shortened: as §1
[4] = Hemolytic activity in mouse erythrocytes assessed as hemolysis level at 125 ug/ml incubated for 1 hr at 37 degC; type: ADME, cell-based, Erythrocyte; conditions: read-out: Activity
Procedure, shortened: (§2)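 Mouse erythrocytes incubated 1 h at 37 °C with test agents over 1.95 to 125 µg/mL. Percent lysis is read for each concentration.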

Candida albicans [5] = assay: Antifungal activity against Candida albicans ATCC 64124 incubated for 48 hrs by modified CLSI M27-A3 protocol based method; type: functional; conditions: ATCC 64124, 48 h
[6] = Selectivity index, ratio of […] for toxicity in human A549 cells to MIC50 for antifungal activity against Aspergillus terreus ATCC MYA-3633; type: cell-based; conditions: read-out: Selectivity Index
Pichia kudriavzevii = assay: Antifungal activity against Candida krusei ATCC 6258 incubated for 48 hrs by modified CLSI M27-A3 protocol based method; type: functional; conditions: ATCC 6258, 48 h, read-out: MIC100
Procedure, shortened: (§3)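 For C. albicans ATCC 10231, C. krusei ATCC 6258 and C. parapsilosis ATCC 22019, MIC-0 was read, meaning complete growth inhibition. For azole controls, MIC-2 (50% growth inhibition) was reported instead. Caspofungin and voriconazole were tested here; other controls came from earlier work.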

[7] = Selectivity index, ratio of […] for toxicity in human A549 cells to MIC50 for antifungal activity against Aspergillus nidulans ATCC 38163; type: cell-based; conditions: read-out: Selectivity Index
[8] = Hemolytic activity in mouse erythrocytes assessed as hemolysis level at 3.9 ug/ml incubated for 1 hr at 37 degC; type: ADME, cell-based, Erythrocyte; conditions: read-out: Activity; procedure, shortened: as §2
Aspergillus nidulans = assay: Antifungal activity against Aspergillus nidulans ATCC 38163 incubated for 48 hrs by CLSI M38-A2 protocol based method; type: functional; conditions: ATCC 38163, 48 h, read-out: MIC100
Nakaseomyces glabratus = assay: Antifungal activity against Candida glabrata ATCC 2001 incubated for 48 hrs by modified CLSI M27-A3 protocol based method; type: functional; conditions: ATCC 2001, 48 h
Candida albicans [9] = assay: Antifungal activity against ITC and FLC-resistant Candida albicans ATCC 1237 incubated for 48 hrs by modified CLSI M27-A3 protocol based method; type: functional; conditions: ATCC 1237, 48 h
Procedure, shortened: (§4)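 Because these Candida strains show trailing growth, MIC-2 was read, meaning 50% growth inhibition. Caspofungin and voriconazole were tested here; other controls came from earlier work.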

[10] = Selectivity index, ratio of EC50 for toxicity in human A549 cells to MIC50 for antifungal activity against ITC and FLC-susceptible Candida albicans ATCC MYA-2310; type: cell-based; conditions: read-out: Selectivity Index; procedure, shortened: as §1
[11] = Selectivity index, ratio of EC50 for toxicity in human A549 cells to MIC50 for antifungal activity against ITC and FLC-susceptible Candida albicans ATCC MYA-2876; type: cell-based; conditions: read-out: Selectivity Index; procedure, shortened: as §1
[12] = Selectivity index, ratio of […] for toxicity in human BEAS2B cells to MIC50 for antifungal activity against Aspergillus nidulans ATCC 38163; type: cell-based; conditions: BEAS-2B cells, read-out: Selectivity Index
[13] = Selectivity index, ratio of EC50 for toxicity in human BEAS2B cells to MIC50 for antifungal activity against ITC and FLC-resistant Candida albicans ATCC 1237; type: cell-based; conditions: BEAS-2B cells, read-out: Selectivity Index; procedure, shortened: as §1
Candida parapsilosis = assay: Antifungal activity against Candida parapsilosis ATCC 22019 incubated for 48 hrs by modified CLSI M27-A3 protocol based method; type: functional; conditions: Lodderomyces parapsilosis, ATCC 22019, 48 h; read-out: MIC100; procedure, shortened: as §3
[14] = Selectivity index, ratio of EC50 for toxicity in human BEAS2B cells to MIC50 for antifungal activity against Candida krusei ATCC 6258; conditions: BEAS-2B cells
[15] = Selectivity index, ratio of EC50 for toxicity in human A549 cells to MIC50 for antifungal activity against ITC and FLC-resistant Candida albicans ATCC MYA-1003; type: cell-based; conditions: read-out: Selectivity Index; procedure, shortened: as §1
Aspergillus flavus = assay: Antifungal activity against Aspergillus flavus ATCC MYA-3631 incubated for 48 hrs by CLSI M38-A2 protocol based method; type: functional; conditions: ATCC MYA-3631, 48 h, read-out: MIC100
[16] = Selectivity index, ratio of EC50 for toxicity in human A549 cells to MIC50 for antifungal activity against Candida glabrata ATCC 2001; type: cell-based; conditions: read-out: Selectivity Index; procedure, shortened: as §1
Candida albicans [17] = assay: Antifungal activity against ITC and FLC-resistant Candida albicans ATCC MYA-1003 incubated for 48 hrs by modified CLSI M27-A3 protocol based method; type: functional; conditions: ATCC MYA-1003, 48 h; procedure, shortened: as §4
Candida albicans [18] = assay: Antifungal activity against ITC and FLC-susceptible Candida albicans ATCC MYA-2876 incubated for 48 hrs by modified CLSI M27-A3 protocol based method; type: functional; conditions: ATCC MYA-2876, 48 h; procedure, shortened: as §4
Candida albicans [19] = assay: Antifungal activity against ITC and FLC-susceptible Candida albicans ATCC MYA-2310 incubated for 48 hrs by modified CLSI M27-A3 protocol based method; type: functional; conditions: ATCC MYA-2310, 48 h
[20] = Hemolytic activity in mouse erythrocytes assessed as hemolysis level at 7.8 ug/ml incubated for 1 hr at 37 degC; type: ADME, cell-based, Erythrocyte; conditions: read-out: Activity; procedure, shortened: as §2
[21] = Selectivity index, ratio of EC50 for toxicity in human A549 cells to MIC for antifungal activity against Candida parapsilosis ATCC 22019
Candida albicans [22] = assay: Antifungal activity against Candida albicans ATCC 10231 incubated for 48 hrs by modified CLSI M27-A3 protocol based method; type: functional; conditions: ATCC 10231, 48 h, read-out: MIC100; procedure, shortened: as §3
[23] = Selectivity index, ratio of EC50 for toxicity in human BEAS2B cells to MIC100 for antifungal activity against Candida albicans ATCC 10231; type: cell-based; conditions: BEAS-2B cells, read-out: Selectivity Index; procedure, shortened: as §1
[24] = Hemolytic activity in mouse erythrocytes assessed as hemolysis level at 31.3 ug/ml incubated for 1 hr at 37 degC; type: ADME, cell-based, Erythrocyte; conditions: read-out: Activity; procedure, shortened: as §2
[25] = Hemolytic activity in mouse erythrocytes assessed as hemolysis level at 15.6 ug/ml incubated for 1 hr at 37 degC; type: ADME, cell-based, Erythrocyte; conditions: read-out: Activity; procedure, shortened: as §2
[26] = Selectivity index, ratio of EC50 for toxicity in human A549 cells to MIC50 for antifungal activity against ITC and FLC-resistant Candida albicans ATCC 1237; type: cell-based; conditions: read-out: Selectivity Index; procedure, shortened: as §1

Structure (SMILES) | MIC (Aspergillus terreus) [µM] | selectivity ratio [1] | selectivity ratio [2] | selectivity ratio [3] | hemolysis at 1 h, 125 ug/ml [4] [%] | MIC50 (Candida albicans [5]) [µM] | selectivity ratio [6] | MIC (Pichia kudriavzevii) [µM] | selectivity ratio [7] | hemolysis at 1 h, 3.9 ug/ml [8] [%] | MIC (Aspergillus nidulans) [µM] | MIC50 (Nakaseomyces glabratus) [µM] | MIC50 (Candida albicans [9]) [µM] | selectivity ratio [10] | selectivity ratio [11] | selectivity ratio [12] | selectivity ratio [13] | MIC (Candida parapsilosis) [µM] | selectivity ratio [14] | selectivity ratio [15] | other results
CCCCCCC(O)(Cn1cncn1)c1ccc(Cl)cc1Cl (stereo unspecified) | 11.4 (≈ 3.9 µg/mL) | 29 | 14 | 29 | 105 | 5.7 (≈ 1.95 µg/mL) | 5 | 0.09 (≈ 0.0308 µg/mL) | 42 | 0 | 1.4 (≈ 0.479 µg/mL) | 5.7 (≈ 1.95 µg/mL) | 5.7 (≈ 1.95 µg/mL) | 10 | 21 | 58 | 14 | < 0.09 | 933 | 21 | MIC (Aspergillus flavus): 11.4 µM (≈ 3.9 µg/mL); selectivity ratio [16]: 10; MIC50 (Candida albicans [17]): 2.8 µM (≈ 0.958 µg/mL); MIC50 (Candida albicans [18]): 2.8 µM (≈ 0.958 µg/mL); MIC50 (Candida albicans [19]): 5.7 µM (≈ 1.95 µg/mL); hemolysis at 1 h, 7.8 ug/ml [20]: 1.6%; selectivity ratio [21]: 667; MIC (Candida albicans [22]): 0.7 µM (≈ 0.24 µg/mL); selectivity ratio [23]: 117; hemolysis at 1 h, 31.3 ug/ml [24]: 92%; hemolysis at 1 h, 15.6 ug/ml [25]: 105%; selectivity ratio [26]: 10
CCCCC(O)(Cn1cncn1)c1ccc(F)cc1F (stereo unspecified) | 55.5 (≈ 15.6 µg/mL) | 5 | 1 | 9 | 0 | 55.5 (≈ 15.6 µg/mL) | 2 | 0.21 (≈ 0.0591 µg/mL) | 16 | 0 | 6.9 (≈ 1.94 µg/mL) | 112 (≈ 31.4 µg/mL) | 55.5 (≈ 15.6 µg/mL) | 1 | 4 | 19 | 2 | < 0.11 | 600 | 8 | MIC (Aspergillus flavus): 55.5 µM (≈ 15.6 µg/mL); selectivity ratio [16]: 1; MIC50 (Candida albicans [17]): 13.9 µM (≈ 3.91 µg/mL); MIC50 (Candida albicans [18]): 27.7 µM (≈ 7.79 µg/mL); MIC50 (Candida albicans [19]): 112 µM (≈ 31.4 µg/mL); hemolysis at 1 h, 7.8 ug/ml [20]: 0%; selectivity ratio [21]: 1040; MIC (Candida albicans [22]): 6.9 µM (≈ 1.94 µg/mL); selectivity ratio [23]: 19; hemolysis at 1 h, 31.3 ug/ml [24]: 3.7%; hemolysis at 1 h, 15.6 ug/ml [25]: 0%; selectivity ratio [26]: 2
CCCCCC(O)(Cn1cncn1)c1ccccc1Cl (stereo unspecified) | 53.1 (≈ 15.6 µg/mL) | 32 | 32 | 4 | 81 | > 106 | 2 | 3.3 (≈ 0.97 µg/mL) | 32 | 0 | 3.3 (≈ 0.97 µg/mL) | 3.3 (≈ 0.97 µg/mL) | 3.3 (≈ 0.97 µg/mL) | 32 | 32 | 32 | 32 | 0.41 (≈ 0.12 µg/mL) | 32 | 4 | MIC (Aspergillus flavus): > 106 µM; selectivity ratio [16]: 32; MIC50 (Candida albicans [17]): 26.5 µM (≈ 7.79 µg/mL); MIC50 (Candida albicans [18]): 3.3 µM (≈ 0.97 µg/mL); MIC50 (Candida albicans [19]): 3.3 µM (≈ 0.97 µg/mL); hemolysis at 1 h, 7.8 ug/ml [20]: 0%; selectivity ratio [21]: 261; MIC (Candida albicans [22]): 26.5 µM (≈ 7.79 µg/mL); selectivity ratio [23]: 4; hemolysis at 1 h, 31.3 ug/ml [24]: 0%; hemolysis at 1 h, 15.6 ug/ml [25]: 0%; selectivity ratio [26]: 32
